Screening results as filed in PubChem BioAssay.
Only some compounds are listed: those with a hit (about 3.4% of all), similar ones and a draw of the others.
RanGTP-Impb inh: disruptors of Ran-importin-beta complex formation – biochemical, FRET, CFP-Ran, YFP-importin-beta, homogeneous, primary screen. cell-free CFP-Ran/YFP-importin-beta FRET ratio. inhibition, % (concentration not given with the values). 300,000 tested, 1.1% active. AID 2216;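 active means more than half of the replicate wells show a fall in the fluorescence ratio signal beyond about 16%, limit read from the data, passing the limit was not always enough; inconclusive means exactly half of the replicate wells pass the set limit; inactive means fewer than half of replicates pass the limit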;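 further: 0% = DMSO wells and 100% = Ran loaded with GDP instead of GTP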
HMGR II inh: E. faecalis class II HMG-CoA reductase inhibition; purified E. faecalis HMGR, NADPH absorbance 340 nm kinetic; inhibition, % at 10 µM; AID 1066; 190,000 tested, 0.41% active;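 active means inhibition above a set limit, the median over all tested compounds plus 3 SD, cut at about 9.5% in these data; inconclusive means no clear call, values can overlap the other calls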;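 further: enzyme runs in reverse so mevalonate oxidation gives rising NADPH absorbance; 0% = complete reaction with DMSO and 100% = background rate lacking mevalonate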
PHOSPHO1 inh: blocks human PHOSPHO1 phosphatase activity. inhibition, % at 13.3 µM. recombinant PHOSPHO1, absorbance phosphatase assay. Q8TCT1. 290,000 tested, 1.1% active. AID 1565; in the data active means inhibition above about 60%
Target sequence (Q8TCT1 whole entry, looked up): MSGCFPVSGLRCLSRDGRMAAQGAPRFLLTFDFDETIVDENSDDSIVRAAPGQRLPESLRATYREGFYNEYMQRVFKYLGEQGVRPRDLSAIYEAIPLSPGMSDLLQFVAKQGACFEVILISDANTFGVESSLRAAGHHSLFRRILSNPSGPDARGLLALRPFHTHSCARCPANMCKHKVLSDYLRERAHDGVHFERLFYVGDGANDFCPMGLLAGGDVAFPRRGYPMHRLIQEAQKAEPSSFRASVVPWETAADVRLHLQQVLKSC
Wee1 degr inh: blocks degradation of human Wee1 kinase; P30291; HeLa Luc-Wee1K328M stability, luciferase luminescence; 100% = proteasome inhibitor MG132 effect; reporter increase, % at 5 µM; 220,000 tested, 1.2% active;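 active means activation above the mean of all tested compounds plus 3 SD, set per screening run, cut at about 8.8% in these data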;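 further: cells exposed to compound for 20 h before luminescence read; 0% = DMSO alone and 100% = MG132 at 30 µM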
Runt-CBFb FRET: inhibitors of human RUNX1 Runt domain binding to CBFb; 220,000 tested, 0.46% active; Cerulean-Runt/Venus-CBFb FRET ratio 530/480, 1 h; inhibition, % at 20 µM; Q01196+Q13951;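 active means inhibition over about 50% at 20 µM in the single-dose screen, limit read from the data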;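 further: 0% = DMSO wells and 100% = excess unlabeled CBFb competitor control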
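Assay system: Cerulean-Runt domain / Medium: Tris 50 mM pH 7.5, KCl, K2SO4, 0.01% BSA / Timing: protein complex preformed 1 h, compound exposure 1 h, room temperature, dark / Measured by: FRET, excitation 422 nm, emission at 530 and 480 nm / Evaluation: loss of energy transfer signal / Control set: 5 µM unlabeled CBFb as full-inhibition high control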
Runt-SMMHC FRET: blocks binding of human RUNX1 Runt domain to CBFb-SMMHC. Q01196+Q13951. Cerulean-Runt/Venus-CBFb-SMMHC FRET ratio 530/480, 1 h. inhibition, % at 20 µM. 220,000 tested, 0.74% active;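 active means mean inhibition across duplicate retests at 20 µM reaching about 50%, limit read from the data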;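 further: 0% = DMSO wells and 100% = wells with excess untagged CBFb-SMMHC; inhibitors lower the FRET ratio by blocking Runt binding to CBFb-SMMHC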
Active calls of the source: *; ? = inconclusive; . = not tested or not shown; + = active, no number.

SMILES | RanGTP-Impb inh | HMGR II inh | PHOSPHO1 inh | Wee1 degr inh | Runt-CBFb FRET | Runt-SMMHC FRET
Cc1cc(OC(=O)c2cccc(C(F)(F)F)c2)c([N+](=O)[O-])c(=O)[nH]1 | 5 | . | 5 | . | . | .
Cn1cnnc1SCC(=O)N1N=C2/C(=C/c3ccco3)CCCC2C1c1ccco1 (stereo unspecified) | ? | -7 | 80* | -3 | 2 | 4
Cc1cc(Cl)ccc1C(=O)C1CCCN(C(=O)c2cnn(C(C)C)c2)C1 (stereo unspecified) | 1 | . | 40 | . | . | .
Cc1ccccc1Cn1nnc(-c2ccc(C(=O)O)cc2)n1 | -2 | -4 | 9 | 4 | 2 | 0
C=CCSc1ncccc1C(=O)NCc1ccccc1 | 2 | -3 | 31 | 4 | -1 | -12
CCOC(=O)c1[nH]c2ccccc2c1NC(=S)Nc1cccc(C)c1 | -16 | 6 | -21 | 9.3* | -1 | -1
COc1ccccc1/C=C/C=N/n1c(-c2ccc(Cl)cc2)n[nH]c1=S | 2 | . | 19 | 0 | 13 | 18
O=c1cc(NCCc2ccccc2)c2ccccc2o1 | 0 | -3 | -8 | 9.0* | 0 | 3
O=S(=O)(Nc1ccc(-c2nc3cccnc3s2)cc1)c1cc(F)ccc1F | 10 | . | 28 | -2 | 44 | 85*
O=C(NCCCN1CCOCC1)C1CCN(S(=O)(=O)c2ccccc2)CC1 | -2 | . | . | . | . | .
Cc1ccc(NC(=O)Cn2c(CCC(=O)O)ccc2-c2cccs2)cc1 | 4 | -7 | -11 | -1 | 20 | 26
O=C(NNC(=O)c1ccc2[nH]c(=O)c(=O)[nH]c2c1)c1cccc(Br)c1 | 2 | . | 56 | . | . | .
CCOC(=O)c1c(N)sc2c1CCSC2 | 4 | -5 | 65* | 2 | 11 | 28
Cc1ccc(S(=O)(=O)NC2CC2)cc1 | -3 | . | 14 | . | . | .
COc1ccccc1C(=O)O/N=C(\N)c1ccccn1 | 2 | . | 20 | 9.1* | 1 | -6
CCOC(=O)N1CCN(C(=O)c2cc3c(s2)-c2ccccc2OC3)CC1 | -3 | 1 | 38 | -1 | 0 | 4
Cc1ccc(C2CC(=O)N3CN(Cc4ccco4)CSC3=C2C#N)cc1 (stereo unspecified) | 3 | . | 76* | -2 | 21 | 26
COc1ccc(C(=O)COC(=O)c2c(-c3ccccc3)noc2C)c(OC)c1 | 3 | . | . | . | . | .
O=C(NCc1ccco1)c1cc2nc(-c3cccs3)cc(C(F)(F)F)n2n1 | 20* | 0 | 34 | 0 | 24 | 39
Cc1ccc2c(c1)sc1nc(=O)n(-c3ccccc3)c(=O)n12 | 4 | . | 44 | 9.0* | 0 | 0
COCCNC(=O)/C(C#N)=C/c1c(N2CCN(c3ccccc3)CC2)nc2ccccn2c1=O | 5 | . | 15 | . | . | .
CCOC(=O)c1cnn(-c2cc(C)nc3c(-c4ccccc4)cnn23)c1N | -1 | -2 | 6 | 11* | -4 | 10
CCN(Cc1ccccc1)c1ccc(/C=C(\C#N)c2ccccn2)cc1 | 6 | -8 | -2 | 1 | -125 | -59
COc1ccccc1NC(c1cccnc1)c1ccc2cccnc2c1O (stereo unspecified) | -4 | -1 | 63* | 0 | 7 | -3
Cc1ccc(C)n1-c1cc(S(=O)(=O)N2CCOCC2)ccc1N1CCCC1 | 33* | 5 | -13 | -4 | -2 | -2
SMILES | RanGTP-Impb inh | HMGR II inh | PHOSPHO1 inh | Wee1 degr inh | Runt-CBFb FRET | Runt-SMMHC FRET
CCN1C(=O)c2cccc3c(S(=O)(=O)NCC4CCCO4)ccc1c23 (stereo unspecified) | 18* | . | 4 | 1 | -22 | 81
CCOCCCNc1nc2ccccc2[nH]1 | 5 | -2 | -8 | 10* | 0 | -1
Cc1nnsc1C(=O)NNc1ccc(Cl)cc1 | 1 | . | 42 | 0 | 0 | -6
O=C(Cn1cccc1C(=O)c1ccccc1)NCCCc1ccccc1 | -1 | . | 50 | . | . | .
CN(CC(=O)Nc1ccc(F)cc1)C(=O)CN1C(=O)NC2(CCCc3ccccc32)C1=O (stereo unspecified) | -4 | . | 17 | . | . | .
Cc1cccn2c(=O)c3cc(C(=O)NC(C)c4ccccc4)c(=N)n(CCCn4ccnc4)c3nc12 (stereo unspecified) | + | . | 25 | -2 | 38 | 88*
CC(C)Sc1nsc2nc(=O)c(/C=C3\C=Nc4ccccc43)c(N)n12 | 33* | -2 | -99 | 2 | 18 | 59*
Cc1ccc(C2C(C#N)=C(N)SC(N)=C2C#N)cc1 | . | 2 | -1 | -2 | 11 | 22
Cc1cccc2nc(CSc3ccccc3N)cn12 | 4 | 0 | . | 3 | . | .
O=C1C2=C(NC(=S)NC2c2ccc(Cl)cc2)NC(c2ccc(Cl)cc2)N1c1ccc(Cl)cc1 (stereo unspecified) | ? | -2 | 4 | 10* | . | 0
CC(C(=O)NCCCc1ccccc1)n1cccc1C(=O)c1ccccc1 (stereo unspecified) | 3 | . | 70* | . | . | .
Cc1cccc(-n2c(C)cc(C=C3C(=O)c4ccccc4C3=O)c2C)c1 | -9 | 5 | 99* | -1 | 0 | -3
CCN(C(=O)COC(=O)c1cccnc1Nc1cccc(C(F)(F)F)c1)C1CCS(=O)(=O)C1 (stereo unspecified) | 6 | -6 | -2 | -1 | -6 | -5
CC(C)CN(C(=O)C1CCCO1)C1CCS(=O)(=O)C1 (stereo unspecified) | -4 | . | . | . | . | .
Cn1cnnc1Sc1ccc(C(=O)OCC(=O)NC2CC2)cc1[N+](=O)[O-] | . | 15* | 1 | 2 | 0 | -6
Cc1ccc(-n2ncc3c2ncn2c(C)nnc32)cc1C | . | -5 | 60* | -1 | -2 | 3
O=[N+]([O-])c1ccc2[nH]nc(-c3ccccc3)c2c1 | -1 | 9.8* | 2 | 8.9* | -1 | 1
COC(=O)Nc1nnc(-c2ccncc2)s1 | 7 | -5 | 62* | 0 | 2 | -6
CCn1nc(NC(C)=O)c2cc3cccc(C)c3nc21 | ? | . | 31 | . | . | .
CC(NC(=O)OCc1ccccc1)C(=O)Oc1cc2oc(=O)cc(-c3ccccc3)c2cc1Cl (stereo unspecified) | -6 | 0 | -21 | 2 | 19 | 60*
Nc1n[nH]c2cc(=O)n(-c3ccc(Cl)cc3)nc12 | 77* | 2 | -1 | 1 | 18 | 54*
C/C=C/c1ccc(OCC(=O)N(C)CC(=O)Nc2ccc(F)cc2)c(OC)c1 | 5 | . | . | . | . | .
COc1ccc(C(=O)N2CCN(C3CCCCC3)CC2)cc1OC | 13 | . | 13 | . | . | .
COc1ccccc1-n1cc(C(=O)NCC(=O)N2CCN(Cc3ccccc3)CC2)c2ccccc2c1=O | 2 | -3 | 16 | 0 | -4 | 0
